Sampled rows, rich in hits. Any-hit rate of the full collection: about 1.5%.
OXTR agonist: human OXTR agonists, primary screen, fluorescence, CHO-OTR cells, Fluo-8 calcium. Fluo-8 calcium fluorescence; normalized: DMSO 0%, oxytocin 100%. activation, % at 3 µM. actives 0.32% (n = 320,000);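 active = activation above the mean of all tested compounds plus 3 SD, cutoff set per screening run, cut at about 20% in these data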;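 also: peak over basal fluorescence ratio from a 100 s FLIPR kinetic read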
M4 antag: human M4 muscarinic receptor antagonists, primary screen, CHO cells, Fluo-8 calcium fluorescence. CHO-hM4 cells, ACh EC80. inhibition, % at 3 µM. actives 0.73% (n = 360,000). AID 624125, 2012;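 active = inhibition above its plate's cutoff, the mean inhibition of sample wells plus 3 SD, cut at about 27% in these data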;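 also: 0% = acetylcholine EC80 with DMSO and 100% = DMSO without agonist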
Target sequence (P08173 whole entry, looked up): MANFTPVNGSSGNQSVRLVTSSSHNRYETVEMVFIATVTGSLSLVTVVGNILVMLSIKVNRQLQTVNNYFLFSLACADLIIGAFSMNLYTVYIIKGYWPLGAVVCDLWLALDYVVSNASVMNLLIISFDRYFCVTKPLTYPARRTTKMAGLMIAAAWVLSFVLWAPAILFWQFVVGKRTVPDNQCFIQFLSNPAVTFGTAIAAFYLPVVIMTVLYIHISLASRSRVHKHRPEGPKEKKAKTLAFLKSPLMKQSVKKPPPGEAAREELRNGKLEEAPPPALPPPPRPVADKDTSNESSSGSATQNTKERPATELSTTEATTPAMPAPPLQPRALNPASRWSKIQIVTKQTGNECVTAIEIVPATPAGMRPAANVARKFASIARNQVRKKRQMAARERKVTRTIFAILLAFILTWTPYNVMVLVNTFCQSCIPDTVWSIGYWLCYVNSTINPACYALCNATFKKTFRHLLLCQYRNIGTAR
V1R ag counter: agonists of human V1a receptor, primary screen, counter-screen for OXTR agonist project, fluorescence, CHO-V1R cells | Vasopressin V1a receptor (Homo sapiens), P37288 | Fluo-8 calcium fluorescence, agonist mode; 0% DMSO, 100% 3 nM vasopressin | activation, % at 3 µM | actives 0.25% (n = 320,000);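 active = activation above the mean activation of all tested compounds plus 3 SD, per screening run, cut at about 20% in these data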;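 also: signal is peak over basal fluorescence ratio across a 100 second FLIPR read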
M4 PAM: human M4 muscarinic receptor positive allosteric modulators, primary screen, CHO-K1 cells, Fluo-8 calcium fluorescence; CHO-K1 hM4/Gqi5, ACh EC20; 0% = ACh EC20, 100% = maximal ACh; activation, % at 3 µM; actives 0.4% (n = 360,000); AID 624126, 2012;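 active = activation above its plate's cutoff, the mean activation of sample wells plus 3 SD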
OXTR potentiator: human OXTR potentiators, primary screen, fluorescence, CHO-OTR cells, Fluo-8 calcium | Fluo-8 calcium fluorescence, potentiator mode; 0% = oxytocin EC15, 100% = EC100 | activation, % at 3 µM | actives 0.061% (n = 320,000) | AID 2445, 2010;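 active = activation above that plate's cutoff, the mean activation of tested compounds plus 3 SD, cut at about 6.6% in these data, passing the limit was not always enough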;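 also: 100% uses oxytocin at 75 nM as the full agonist control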
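Assay system: CHO cell line stably expressing human OTR | Also added: Oxytocin at about EC15, sub-maximal agonist stimulus | Times: Compound 6 min at room temperature before oxytocin, 100 s read | Measured by: Fluo-8 intracellular calcium fluorescence, ex 470-495, em 515-575 nm | Controls: EC15 oxytocin alone as 0%, 75 nM oxytocin as 100%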
M4 ag: human M4 muscarinic receptor agonists, primary screen, CHO-K1 cells, Fluo-8 calcium fluorescence. CHO-K1 hM4/Gqi5; vehicle 0%, full acetylcholine response 100%. activation, % at 3 µM. actives 0.14% (n = 360,000);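 active = activation above the run mean over all test wells plus 3 SD, cut at about 32% in these data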;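 also: peak over basal fluorescence ratio per well then scaled between controls; 0% = DMSO wells and 100% = acetylcholine at EC100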
Numbers without * were called inactive; . = not tested or not shown.

SMILES	OXTR agonist	M4 antag	V1R ag counter	M4 PAM	OXTR potentiator	M4 ag
O=C1N[C@@H](c2ccccc2)COC(=O)[C@@H](Cc2ccc(F)cc2)C/C=C\C[C@@H]1CC(=O)N(CCO)Cc1ccccc1	43*	17	36*	-13	-11	56*
Cc1ccc(C(C)C)c(OCC(=O)NNC(=O)Nc2ccccc2)c1	0	6	3	-7	-13	3
CCCCNc1nc(NCc2ccccc2)nc2ccccc12	.	90*	.	-18	.	105*
CCCN1C(=O)/C(=C/c2ccc(OCC(=O)OCC)cc2)NC1=S	.	-2	.	-9	.	17
CC(=O)Nc1cccc(NC(=O)CSc2ncc(C(=O)Nc3ccc(F)cc3)c(=O)n2C)c1	1	-8	0	10	7	1
c1ccc2c(c1)nnn2CNc1nccs1	0	-8	0	22*	-8	1
O=C1Nc2ccccc2C(=O)N(C2CCCC2)C1C(=O)NC1CC1 (stereo unspecified)	.	3	.	3	.	0
Cc1cccc(N2C(=O)C(O)=C(C(=O)c3cccs3)C2c2ccc(C(C)C)cc2)n1 (stereo unspecified)	33*	5	33*	-5	-14	0
CC1(C(=O)NCc2ccccc2)CN(S(C)(=O)=O)CC(=O)N1Cc1cccc(F)c1 (stereo unspecified)	.	-6	.	24*	.	6
COc1ccc2c(c1OC)C(=O)OC2N1C(=O)CC[C@H]1C(=O)Nc1ccc(F)cc1F (stereo partly specified)	1	-7	1	4	7	0
COc1ccc(C(=O)Nc2nc3c(s2)Cc2cc(OC)ccc2-3)cc1	-1	5	0	0	-7	1
O=C(Cc1ccc([N+](=O)[O-])cc1)Nc1ccc2c(c1)OCO2	0	2	2	-4	0	0
CCOc1cccc(-c2c(C(=O)N/N=C/c3sccc3C)nnn2-c2nonc2N)c1	2	2	1	0	-1	6
CCOC(=O)/C(=C\C=C1/Sc2cc(OCC)c(OCC)cc2N1CC)C(C)=O	148*	12	92*	-5	-12	20
COC(=O)c1cccc(NC(=O)/C=C/c2ccc3c(c2)OCO3)c1	0	7	1	-3	-2	7
O=C(/C=C/c1ccccc1)N1c2ccccc2Sc2ccc(C(F)(F)F)cc21	0	-7	-1	29*	-8	0
CC1CCCN(CC(=O)N2c3ccccc3Sc3ccccc32)C1 (stereo unspecified)	0	33*	-1	-22	-5	-1
CCN(C(=O)CSc1nnc(NC2CCCCC2)s1)C1CCS(=O)(=O)C1 (stereo unspecified)	1	7	0	6	2	0
CC1CCCC(NC(=O)COC(=O)c2ccc(Br)o2)C1C (stereo unspecified)	1	-3	1	22*	-1	2
Cc1ccc(NS(=O)(=O)c2ccc(C(=O)N3CCCC(C(F)(F)F)C3)cc2)cc1 (stereo unspecified)	53*	14	49*	-6	-26	34*
CC(C)(C)OC(=O)N[C@@H](Cc1ccccc1)c1nnc(S(=O)(=O)Cc2cccc(F)c2)o1	-1	.	0	.	-18	.
Cc1ccc(S(=O)(=O)CCc2nc3ccccc3[nH]2)cc1	0	1	1	-6	2	2
Fc1ccc(-c2cn3cc(C(F)(F)F)cc(Cl)c3n2)cc1	-2	-13	-1	16	-1	-2
COC(=O)c1ccc(N2CCN(c3ccccc3)CC2)c(N)c1	0	6	1	3	-14	2
CC(C)(C)C(=O)Nc1ccc(N2CCCC2)cc1	-1	44*	0	-22	-5	1
SMILES	OXTR agonist	M4 antag	V1R ag counter	M4 PAM	OXTR potentiator	M4 ag
CCCCNC(=O)C1(C)CCN1Cc1cccc2c(OC)cc(C(=O)OCC)cc12 (stereo unspecified)	.	-1	.	-3	.	-1
COc1ccc(N2CCN(CC(=O)NC(C)c3ccccc3)CC2)cc1 (stereo unspecified)	0	-3	2	2	-8	0
O=C(NCCCN1CCCC1)c1[nH]c(C(F)(F)F)nc1-c1ccccc1	.	-14	.	7	.	1
CCN(CC)CC#CCC(O)(c1ccccc1)C1CCCCC1 (stereo unspecified)	2	76*	3	-25	-1	2
COc1ccc(Cl)cc1S(=O)(=O)N1CCC(C(=O)NCc2ccccn2)CC1	-1	-8	-1	-5	-5	4
COc1cc(CNC2CCCC2)cc(Cl)c1OCc1ccc(F)cc1	13	5	11	6	-11	12
Cc1cc(C)c(C)c(S(=O)(=O)N2CCN(c3ncnc4sc(C)c(C)c34)CC2)c1C	0	-5	2	8	-9	1
O=C1NC(=S)N(C(=O)c2ccc(F)cc2)/C1=C/c1ccccc1	14	13	17	-5	-8	9
Cc1cccc(C)c1-n1nnnc1C1(C)CCC(=O)N1CCc1ccc(O)cc1 (stereo unspecified)	.	5	.	1	.	3
CSC1=NSC2=NC(=O)/C(=C/c3coc4ccc(O)cc4c3=O)C(=N)N12	104*	20	77*	-8	-19	26
CC(C(=O)Nc1ccc2c(c1)OCCO2)c1ccc([N+](=O)[O-])cc1 (stereo unspecified)	44*	3	43*	-10	-21	17
Cn1c(=O)c(N)c2c3c(c(Br)ccc31)C(=O)c1ccccc1-2	25*	15	28*	-23	-19	16
C1C2CC3C1C3C2=NN=C1C2CC3C(C2)C13	.	-6	.	11	.	1
Cc1ccc(Nc2cc(C)nn2-c2nc(C)cc(=O)[nH]2)cc1	-2	59*	-2	2	-3	-2
O=C(Nc1ccc2c(c1)OCCO2)C(c1ccnc2ccccc12)N1CCN(C/C=C/c2ccccc2)CC1 (stereo unspecified)	.	2	.	-6	.	5
COC(=O)c1ccc(CN2CCC(Oc3cccc(C(=O)N4CCOCC4)c3)CC2)cc1	0	61*	3	-15	-8	4
O=C(NCCN1CCOCC1)c1ccc(Cl)c(S(=O)(=O)NCc2ccccc2)c1	2	-12	1	22*	0	1
O=C(Nc1cccc(Br)c1)c1ccc2c(c1)SC1=NS(=O)(=O)CCN12	1	-5	1	23*	-3	1
CCCn1c(=O)c(C(=O)Nc2ncccc2C)c(O)c2ccccc21	30*	1	28*	-7	-9	0

From PubChem BioAssay
